In ChEMBL document CHEMBL1146602, “4-Hydroxymethyl-3-aminoacridine derivatives as a new family of anticancer agents” (J Med Chem, 2003) one finds IC50 and logP data, which are given here for 20 molecules.

In general, IC50 refers to the midpoint of a concentration-inhibition curve. A high value points to weaker potency in that assay. Usually logP stands for a log measure of how a compound divides between an organic and an aqueous phase. A higher logP goes with a more lipophilic compound.

For one series, the system named is A549. The series is described as follows: In vitro cytotoxicity against A549 (human lung carcinoma) cell line. The class given is functional, cell-based. Summed up: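 Clonogenic test on A549 lung adenocarcinoma cells in F12-K with 10% FCS, plated at 200 cells/well. After 24 h, exposed 24 h to compounds at various concentrations, washed with PBS, then grown 14 days drug-free. Giemsa-stained colonies counted; survival as % of untreated controls.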

Another series has as its system L1210. The series is described as follows: In vitro cytotoxic against L1210 (murine leukemia) cell line. The class given is functional, cell-based. Particulars: Mus musculus. In short, it runs like this: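 L1210 mouse leukaemia cells in DMEM with 10% FCS, seeded at 10⁵ cells/mL and grown 24 h (about 3×10^5 cells/mL). Compounds added in DMSO at increasing concentrations, in duplicate, against DMSO controls. Cells counted with a Coulter counter after a further 24 h at 37 °C, 5% CO2. IC50 (50% reduction in cell number versus controls) taken from regression curves.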

The next series concerns HT-29. The series can be described thus: In vitro cytotoxicity against HT-29 (human colon cancer) cell line. Format: functional, cell-based. Summed up: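 HT29 colon adenocarcinoma cells in DMEM with 10% FCS, seeded at 5×10^4 cells/well and grown 2 days, then exposed 24 h to compounds in DMSO (DMSO controls). Cells washed with PBS and regrown 3 days drug-free. Survival read by MTT (30 min, 100 µg/well), formazan dissolved in DMSO, A540, as % of controls. IC50 taken from regression curves.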

Series [1] can be described thus: Partition coefficient (logP). The class given is physicochemical. Particulars: octanol/water.

Consider `CNc1ccc2cc3ccc(N(C)S(C)(=O)=O)cc3nc2c1CO`, for which the IC50 was determined as 300 nM in the series with A549, 200 nM with L1210 and 1200 nM with HT-29. In series [1], the logP is 1.56.

Regarding `CCOC(=O)Nc1ccc2cc3ccc4c(c3nc2c1)COC(=O)N4`, the IC50 in the series with A549 came to 2200 nM; in the series on L1210 it was 2700 nM; in the series on HT-29, 11000 nM. Besides, the logP in series [1] stood at 2.

`CCOC(=O)Nc1ccc2cc3ccc4c(c3nc2c1)COCN4C(=O)OCC`: the results for the IC50 in the series on A549, in the series on L1210 and with HT-29 were 19000 nM, 84000 nM and over 100000 nM, respectively. In series [1], the logP turned out to be 3.12.

As for `CCOC(=O)Nc1ccc2cc3ccc4c(c3nc2c1)COCN4`, the IC50 was over 50 nM in the series on A549, 80 nM in the series on L1210 and 1300 nM in the series with HT-29. For the same molecule, the logP in series [1] was 2.07.

Consider `Nc1ccc2cc3ccccc3nc2c1CO`, for which the IC50 stood at 5 nM in the series on A549, 20 nM in the series with L1210 and 25 nM in the series on HT-29. The logP in series [1] came to 1.77.

For the molecule `CS(=O)(=O)Nc1ccc2cc3ccc4c(c3nc2c1)COCN4`, the figures for the IC50 with A549, in the series with L1210 and in the series on HT-29 were 6000 nM, 6200 nM and 12000 nM, respectively. In series [1], this molecule came in with a logP of 0.7.

On to `CCOC(=O)N1COCc2c1ccc1cc3ccc(NC)c(CO)c3nc21`, for which the IC50 with A549 came out at 350 nM; with L1210, 1500 nM; in the series on HT-29, 4200 nM. The molecule further returned a logP in series [1] of 1.75.

Take `CCOC(=O)Nc1ccc2cc3ccc(NC)c(CO)c3nc2c1`: the half-inhibitory concentration (IC50) was 30 nM in the series with A549, 90 nM in the series on L1210 and 350 nM with HT-29. The molecule also came in with a logP in series [1] of 1.97.

As for `CN(C)c1ccc2cc3ccccc3nc2c1CO`, the IC50 was 13000 nM with A549, 6000 nM with L1210 and 14000 nM in the series on HT-29. Further, in series [1], the logP stood at 2.2.

As to `CN1COCc2c1ccc1cc3ccc4c(c3nc21)COC(=O)N4`, the values for the IC50 in the series on A549, in the series on L1210 and in the series with HT-29 were 450 nM, 1000 nM and 9000 nM, respectively. In series [1], this molecule gave a logP of 1.7.

As to `c1cc2cc3ccc4c(c3nc2c2c1NCOC2)COCN4`, the IC50 was determined as 20 nM with A549, 350 nM in the series with L1210 and 1500 nM in the series on HT-29. In series [1], this molecule yielded a logP of 2.17.

Take `CN(c1ccc2cc3ccc4c(c3nc2c1)COCN4)S(C)(=O)=O`: the IC50 in the series with A549 was determined as 1300 nM; in the series on L1210 it was 600 nM; in the series with HT-29 it was 2300 nM. In series [1], the log partition coefficient (logP) amounted to 1.54.

Turning to `O=C1Nc2ccc3cc4ccccc4nc3c2CO1`, the IC50 came to 7000 nM with A549, 2800 nM in the series on L1210 and 17000 nM with HT-29. The same molecule showed a logP in series [1] of 1.64.

For `CCOC(=O)Nc1ccc2cc3ccc(N)c(CO)c3nc2c1`, the IC50 in the series with A549 is 10 nM; in the series on L1210 it was 10 nM; in the series on HT-29, 40 nM. The molecule also showed a lipophilicity (logP) in series [1] of 1.55.

As to `CNc1ccc2cc3ccc4c(c3nc2c1CO)COCN4`, the 50% inhibitory concentration (IC50) is 100 nM in the series with A549, 500 nM in the series on L1210 and 2000 nM in the series on HT-29. Also, the logP in series [1] was 1.65.

Regarding `CCOC(=O)N1COCc2c1ccc1cc3ccc4c(c3nc21)COCN4C(=O)OCC`, the half-inhibitory concentration (IC50) in the series with A549 is 3500 nM; with L1210 it was over 200000 nM; with HT-29 it was 1000 nM. Also, the logP in series [1] was determined as 2.5.

`CN1COCc2c1ccc1cc3ccc(N)c(CO)c3nc21`: the values for the IC50 in the series with A549, in the series on L1210 and in the series on HT-29 were 50 nM, 650 nM and 300 nM, respectively. In series [1], this molecule showed a logP of 1.64.

For `CNc1ccc2cc3ccc(NS(C)(=O)=O)cc3nc2c1CO`, the IC50 with A549 was determined as 4400 nM; in the series on L1210 it was 2800 nM; in the series on HT-29, 29000 nM. The molecule also displayed a logP in series [1] of 0.55.

Turning to `CNc1ccc2cc3ccc4c(c3nc2c1CO)COCN4S(C)(=O)=O`, the IC50 in the series with A549 came out at 100 nM; with L1210, 1600 nM; in the series on HT-29, 3700 nM. In series [1], this molecule gave a logP of 1.2.

Regarding `CNc1ccc2cc3ccccc3nc2c1CO`, the IC50 in the series on A549 was 1400 nM; in the series on L1210 it was 1100 nM; with HT-29, 2500 nM. In series [1], this molecule showed a logP of 2.1.
